Data published in ChEMBL document CHEMBL1137710, “Synthesis and in vitro antitumor activity of new quinoxaline derivatives” (2009).

Tests used:
Format in all cases: functional
HL-60(TB) = assay: Growth inhibition of human HL-60(TB) cells after 48 hrs by sulforhodamine B assay; conditions: HL-60, 48 h
Method in brief: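 Tested only on compounds active in a three-line prescreen, in the NCI 60-human-tumour-cell-line panel over a 5-log dose range. Values come from dose–response curves as log10 molar GI50, the concentration inhibiting 50% net cell growth. Log10 TGI (total growth inhibition) and log10 LC50 (50% net cell death) were derived too. Mean graph midpoints include insensitive lines at the highest concentration tested.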

K562 = assay: Growth inhibition of human K562 cells after 48 hrs by sulforhodamine B assay; conditions: K562, 48 h
Method in brief: (§1)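 NCI 60-human-tumor-cell-line panel, with compounds tested over a 5-log dose range. Values are taken from dose-response curves as log10 molar concentrations: GI50 is 50% net growth inhibition, TGI is total growth inhibition, and LC50 is 50% net cell death.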

[1] = Growth inhibition of human […] cells after 48 hrs by sulforhodamine B assay; method in brief: as §1
SR = assay: Growth inhibition of human SR cells after 48 hrs by sulforhodamine B assay
Method in brief: (§2)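 Run in the NCI 60-human-tumour-cell-line panel, tested over a 5-log dose range. Dose–response curves gave three values per cell line, each as a log10 molar concentration: GI50 (50% inhibition of net cell growth), TGI (total inhibition of net growth) and LC50 (50% net cell death). The mean graph midpoint is the arithmetic mean over all lines, with insensitive lines entered at the highest concentration tested.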

A549 = assay: Growth inhibition of human A549 cells after 48 hrs by sulforhodamine B assay; conditions: A549, 48 h; method in brief: as §1
EKVX = assay: Growth inhibition of human EKVX cells after 48 hrs by sulforhodamine B assay; method in brief: as §1
HOP-92 = assay: Growth inhibition of human HOP92 cells after 48 hrs by sulforhodamine B assay; conditions: HOP-92, 48 h; method in brief: as §1
NCI-H226 = assay: Growth inhibition of human NCI-H226 cells after 48 hrs by sulforhodamine B assay; conditions: NCI-H226, 48 h; method in brief: as §1
NCI-H23 = assay: Growth inhibition of human NCI-H23 cells after 48 hrs by sulforhodamine B assay; conditions: NCI-H23, 48 h; method in brief: as §1
HCT-116 = assay: Growth inhibition of human HCT116 cells after 48 hrs by sulforhodamine B assay; conditions: HCT-116, 48 h; method in brief: as §1
HCT-15 = assay: Growth inhibition of human HCT15 cells after 48 hrs by sulforhodamine B assay; conditions: HCT-15, 48 h; method in brief: as §1
HT-29 = assay: Growth inhibition of human HT-29 cells after 48 hrs by sulforhodamine B assay; conditions: HT-29, 48 h; method in brief: as §1
SW-620 = assay: Growth inhibition of human SW620 cells after 48 hrs by sulforhodamine B assay; conditions: SW-620, 48 h; method in brief: as §2
SF-539 = assay: Growth inhibition of human SF539 cells after 48 hrs by sulforhodamine B assay; conditions: SF-539, 48 h; method in brief: as §1
SNB-75 = assay: Growth inhibition of human SNB75 cells after 48 hrs by sulforhodamine B assay; conditions: SNB-75, 48 h; method in brief: as §2
LOX IMVI = assay: Growth inhibition of human LOXIMVI cells after 48 hrs by sulforhodamine B assay; method in brief: as §1
M14 = assay: Growth inhibition of human M14 cells after 48 hrs by sulforhodamine B assay; conditions: M14, 48 h; method in brief: as §1
SK-MEL-2 = assay: Growth inhibition of human SK-MEL-2 cells after 48 hrs by sulforhodamine B assay; conditions: SK-MEL-2, 48 h; method in brief: as §1
SK-MEL-28 = assay: Growth inhibition of human SK-MEL-28 cells after 48 hrs by sulforhodamine B assay; conditions: SK-MEL-28, 48 h; method in brief: as §1
UACC-62 = assay: Growth inhibition of human UACC62 cells after 48 hrs by sulforhodamine B assay; conditions: UACC-62, 48 h; method in brief: as §2
A498 = assay: Growth inhibition of human A498 cells after 48 hrs by sulforhodamine B assay; conditions: A498, 48 h; method in brief: as §1
ACHN = assay: Growth inhibition of human ACHN cells after 48 hrs by sulforhodamine B assay
RXF 393 = assay: Growth inhibition of human RXF393 cells after 48 hrs by sulforhodamine B assay; conditions: RXF 393, 48 h; method in brief: as §1
SN12C = assay: Growth inhibition of human SN12C cells after 48 hrs by sulforhodamine B assay; method in brief: as §2
DU-145 = assay: Growth inhibition of human DU145 cells after 48 hrs by sulforhodamine B assay; conditions: DU-145, 48 h; method in brief: as §1
NCI/ADR-RES = assay: Growth inhibition of human NCI/ADR-RES cells after 48 hrs by sulforhodamine B assay; method in brief: as §1
BT-549 = assay: Growth inhibition of human BT549 cells after 48 hrs by sulforhodamine B assay; conditions: BT-549, 48 h; method in brief: as §1
[2] = read-out: pLC50 (the source's name) (converted)

## COc1cc(CNc2nc3cc(N)cc(N)c3nc2-c2ccccc2)cc(OC)c1OC
HL-60(TB)
  GI50: 1.26 µM
  LC50: > 50.1 µM
HL-60(TB); read-out: pTGI (converted)
  TGI: > 50.1 µM
K562
  GI50: 1.78 µM
  LC50: > 50.1 µM
K562; read-out: pTGI (converted)
  TGI: > 50.1 µM
[1]
  GI50: 0.692 µM
  LC50: > 50.1 µM
[1]; read-out: pTGI (converted)
  TGI: 3.02 µM
SR
  GI50: 0.891 µM
  LC50 (concentration giving 50% net cell death): > 50.1 µM
SR; read-out: pTGI (converted)
  TGI: > 50.1 µM
A549
  GI50: 4.27 µM
  LC50: > 50.1 µM
A549; read-out: pTGI (converted)
  TGI: 33.1 µM
EKVX
  GI50: 1.95 µM
  LC50 (50% net cell kill): 27.5 µM
EKVX; read-out: pTGI (converted)
  TGI: 8.32 µM
HOP-92
  GI50: 1.2 µM
  LC50 (50% net cell death): > 50.1 µM
HOP-92; read-out: pTGI (converted)
  TGI: 3.09 µM
NCI-H226
  GI50: 10 µM
  LC50: > 50.1 µM
NCI-H226; read-out: pTGI (converted)
  TGI: 22.4 µM
NCI-H23
  GI50: 8.71 µM
  LC50 (50% net cell kill concentration): 33.9 µM
NCI-H23; read-out: pTGI (converted)
  TGI: 17 µM
HCT-116
  GI50: 9.77 µM
  LC50 (concentration causing 50% net cell death): 37.2 µM
HCT-116; read-out: pTGI (converted)
  TGI: 19.1 µM
HCT-15
  GI50: 3.24 µM
  LC50: > 50.1 µM
HCT-15; read-out: pTGI (converted)
  TGI: 13.8 µM
HT-29
  GI50: 8.71 µM
  LC50: 43.7 µM
HT-29; read-out: pTGI (converted)
  TGI: 19.5 µM
SW-620
  GI50: 1.55 µM
SW-620; [2]
  CC50: > 50.1 µM
SW-620; read-out: pTGI (converted)
  TGI: 4.47 µM
SF-539
  GI50: 1.35 µM
  LC50: 26.9 µM
SF-539; read-out: pTGI (converted)
  TGI: 7.94 µM
SNB-75
  GI50: 0.813 µM
  LC50: > 50.1 µM
SNB-75; read-out: pTGI (converted)
  TGI: 14.5 µM
LOX IMVI
  GI50: 3.16 µM
  LC50: 26.3 µM
LOX IMVI; read-out: pTGI (converted)
  TGI: 10.5 µM
M14
  GI50: 9.55 µM
M14; [2]
  CC50: 34.7 µM
M14; read-out: pTGI (converted)
  TGI: 18.2 µM
SK-MEL-2
  GI50: 16.2 µM
SK-MEL-2; [2]
  CC50: > 50.1 µM
SK-MEL-2; read-out: pTGI (converted)
  TGI: > 50.1 µM
SK-MEL-28
  GI50: 8.51 µM
SK-MEL-28; [2]
  CC50: 36.3 µM
SK-MEL-28; read-out: pTGI (converted)
  TGI: 17.8 µM
UACC-62
  GI50: 8.13 µM
UACC-62; [2]
  CC50: 29.5 µM
UACC-62; read-out: pTGI (converted)
  TGI: 15.5 µM
A498
  GI50: 6.31 µM
A498; [2]
  CC50: 33.9 µM
A498; read-out: pTGI (converted)
  TGI: 14.8 µM
ACHN
  GI50: 5.37 µM
ACHN; [2]
  CC50: 23.4 µM
ACHN; read-out: pTGI (converted)
  TGI: 11.2 µM
RXF 393
  GI50: 7.41 µM
RXF 393; [2]
  CC50: > 50.1 µM
RXF 393; read-out: pTGI (converted)
  TGI: 20 µM
SN12C
  GI50: 8.71 µM
SN12C; [2]
  CC50: 32.4 µM
SN12C; read-out: pTGI (converted)
  TGI: 16.6 µM
DU-145
  GI50: 5.25 µM
DU-145; [2]
  CC50: > 50.1 µM
DU-145; read-out: pTGI (converted)
  TGI: 20 µM
NCI/ADR-RES
  GI50: 10.2 µM
NCI/ADR-RES; [2]
  CC50: 46.8 µM
NCI/ADR-RES; read-out: pTGI (converted)
  TGI: 21.9 µM
BT-549
  GI50: 3.8 µM
BT-549; [2]
  CC50: 27.5 µM
BT-549; read-out: pTGI (converted)
  TGI: 11.2 µM
